Measurements taken from ChEMBL document CHEMBL4321820, “Identification and Optimization of Mechanism-Based Fluoroallylamine Inhibitors of Lysyl Oxidase-like 2/3” (J Med Chem, 2019).
Active and inactive are the calls of the source. The rule behind the calls is not given here.

How the values were obtained:
Mus musculus [1] = assay: Antifibrotic activity in CCl4-induced BALB/c mouse model of liver fibrosis assessed as reduction in liver fibrosis area at 5 to 15 mg/kg, po administered once daily at week 4 to 6 by alpha-SMA staining based microscopy; format: functional, organism-based
In short: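 Female BALB/c mice given CCl4 i.p. (1 mL/kg of 25% CCl4 in olive oil) twice weekly for 6 weeks; sacrificed 48 h after last dose. Test articles oral, once daily: prophylactic weeks 1-6 or therapeutic weeks 4-6; imatinib control 50 mg/kg daily weeks 1-6. One formalin-fixed liver lobe stained for Picro Sirius Red and α-SMA; fibrotic area as % of total liver area; mean ± SEM, one-way ANOVA with Dunnett's test.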

Mus musculus [2] = assay: Effect on plasma ALT level in CCl4-induced BALB/c mouse model of liver fibrosis at 15 mg/kg, po administered once daily for 6 weeks; format: ADME, organism-based; settings: in vivo, 1008 h
In short: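 CCl4 liver fibrosis in female BALB/c mice: CCl4 i.p. (1 mL/kg 25% in olive oil) twice weekly for 6 weeks, sacrifice 48 h after final injection. Oral once-daily dosing weeks 1-6 or weeks 4-6; imatinib 50 mg/kg daily weeks 1-6. ALT and AST measured in plasma.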

Lysyl oxidase homolog 2 [3] = molecular target: T1, Lysyl oxidase homolog 2 (Homo sapiens, UniProt Q9Y4K0); assay: Inhibition of recombinant human LOXL2 assessed as inhibition of collagen cross linking compound replenishment for 5 days and measured on day 7 by UPLC-ESI-MS/MS analysis
T1 sequence (Q9Y4K0 whole entry): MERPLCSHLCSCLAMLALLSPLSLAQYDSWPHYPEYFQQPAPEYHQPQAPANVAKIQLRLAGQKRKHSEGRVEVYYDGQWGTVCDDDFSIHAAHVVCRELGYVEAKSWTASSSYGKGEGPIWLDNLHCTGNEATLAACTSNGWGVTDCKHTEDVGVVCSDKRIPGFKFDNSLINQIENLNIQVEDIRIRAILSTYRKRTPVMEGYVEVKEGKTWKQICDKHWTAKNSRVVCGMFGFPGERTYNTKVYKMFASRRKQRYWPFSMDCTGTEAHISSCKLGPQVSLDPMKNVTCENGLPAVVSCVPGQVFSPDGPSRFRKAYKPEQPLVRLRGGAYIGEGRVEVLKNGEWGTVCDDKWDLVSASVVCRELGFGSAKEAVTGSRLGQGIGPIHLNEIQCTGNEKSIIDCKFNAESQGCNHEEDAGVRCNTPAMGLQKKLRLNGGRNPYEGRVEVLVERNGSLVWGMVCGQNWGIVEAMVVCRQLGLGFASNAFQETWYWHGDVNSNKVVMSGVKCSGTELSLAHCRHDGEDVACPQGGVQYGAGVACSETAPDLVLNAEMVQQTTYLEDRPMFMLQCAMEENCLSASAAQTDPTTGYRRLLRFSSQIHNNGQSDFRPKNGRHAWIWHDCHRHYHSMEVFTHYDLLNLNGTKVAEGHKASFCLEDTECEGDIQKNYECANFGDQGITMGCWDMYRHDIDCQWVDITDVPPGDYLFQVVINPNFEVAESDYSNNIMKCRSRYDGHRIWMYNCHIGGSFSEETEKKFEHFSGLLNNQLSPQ

Lysyl oxidase homolog 2 [4] = molecular target: T2, Lysyl oxidase homolog 2 (Rattus norvegicus, UniProt B5DF27); assay: Inhibition of recombinant rat LOLX2 using putrescine as substrate preincubated with enzyme for 30 mins followed by substrate addition and measured every 2.5 mins for 30 mins by Amplex-Red oxidation assay
T2 sequence (B5DF27 whole entry): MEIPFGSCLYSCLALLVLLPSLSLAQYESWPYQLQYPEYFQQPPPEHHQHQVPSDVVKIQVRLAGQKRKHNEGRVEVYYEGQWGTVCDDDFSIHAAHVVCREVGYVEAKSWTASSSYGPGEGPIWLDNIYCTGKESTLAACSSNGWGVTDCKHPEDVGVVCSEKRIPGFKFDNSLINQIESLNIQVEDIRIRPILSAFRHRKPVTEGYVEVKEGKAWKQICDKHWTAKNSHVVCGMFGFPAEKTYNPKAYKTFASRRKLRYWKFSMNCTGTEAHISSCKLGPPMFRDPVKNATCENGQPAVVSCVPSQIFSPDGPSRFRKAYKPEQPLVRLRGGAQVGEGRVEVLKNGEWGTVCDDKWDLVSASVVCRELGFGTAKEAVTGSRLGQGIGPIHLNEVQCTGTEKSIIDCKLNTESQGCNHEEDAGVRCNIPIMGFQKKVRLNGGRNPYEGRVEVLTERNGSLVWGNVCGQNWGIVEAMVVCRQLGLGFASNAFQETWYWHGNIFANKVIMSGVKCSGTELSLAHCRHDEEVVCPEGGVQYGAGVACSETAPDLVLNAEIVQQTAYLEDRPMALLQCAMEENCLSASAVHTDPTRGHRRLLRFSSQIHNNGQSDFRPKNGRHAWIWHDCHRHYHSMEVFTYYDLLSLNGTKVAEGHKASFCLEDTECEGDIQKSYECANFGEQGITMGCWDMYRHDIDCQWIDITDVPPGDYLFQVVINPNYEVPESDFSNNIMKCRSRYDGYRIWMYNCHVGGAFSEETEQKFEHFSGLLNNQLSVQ

[5] = Protein binding in dog plasma; format: ADME, cell-free, Canis lupus familiaris; settings: read-out: PPB (converted)
[6] = Stability in rat microsomes assessed as half life; format: ADME, Microsome
[7] = Stability in human microsomes assessed as half life; format: ADME, Microsome
Lysyl oxidase homolog 2 [8] = molecular target: T1, Lysyl oxidase homolog 2; assay: Time-dependent inhibition of recombinant human C-terminal His-tagged […] (1-774 residues) expressed in mouse myeloma cells assessed as apparent inhibition constant using putrescine as substrate by kitz-wilson plot analysis
In short: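 Recombinant human LOXL2 preincubated with inhibitor for varying times at 37 °C, then 5 mM putrescine added with 120 µM Amplex Red and 1.5 U/mL HRP. Buffer was 1.2 M urea, 50 mM sodium borate, pH 8.2. Fluorescence read every 2.5 min for 30 min. Apparent Ki and kinact derived by Kitz–Wilson analysis.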

Lysyl oxidase homolog 2 [9] = molecular target: T1, Lysyl oxidase homolog 2; assay: Substrate activity at recombinant human C-terminal His-tagged […] (1-774 residues) expressed in mouse myeloma cells assessed as oxidative turnover at 30 uM measured after 30 mins by horseradish peroxidase-coupled amplex red reagent-based fluorescence assay relative to DMSO; format: ADME, cell-based; settings: 0.5 h
In short: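 LOXL2 incubated with compound, no substrate present. Hydrogen peroxide generation read by Amplex Red/HRP fluorescence (ex 565, em 590 nm). Oxidative turnover at 30 min expressed relative to DMSO.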

IC50 (Lysyl oxidase homolog 2 [3]) | IC50 (Lysyl oxidase homolog 2 [4]) | fraction unbound [5] | half-life [6] | half-life [7] | Ki (Lysyl oxidase homolog 2 [8]) | fold change (FC) (Lysyl oxidase homolog 2 [9]) | Compound | inhibition (Mus musculus [1]) | Activity (Mus musculus [2])
 |  |  |  |  |  |  | CCOC(=O)c1ccc2c(c1)c(-c1cccc(S(=O)(=O)N(C)C)c1)c(C)n2C/C(F)=C/CN.Cl | Active | Non-Toxic
13 nM | 6 nM | 0.14 | > 90 min | > 90 min | 83 nM | 1 | Cc1c(-c2cccc(S(=O)(=O)N(C)C)c2)c2cc(C(=O)O)ccc2n1C/C(F)=C/CN.Cl |  | 
